Columns and labels:
[1] = AUC (0 to infinity) in Sprague-Dawley rat at 3 mg/kg, po and measured upto 24 hrs by LC-MS/MS analysis; assay type: ADME, organism-based; parameters: time < 24 hrs, dose 3 mg/kg, route po; details: in vivo
Summary of the method: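 Single oral 3 mg/kg dose in mouse, SD rat, beagle dog and cynomolgus monkey. Total plasma exposure after the oral dose gave Cmax, Tmax, AUC0-inf and F. Values are means of two to three animals.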

[2] = Unbound drug concentration in Sprague-Dawley rat brain at 0.2 mg/kg, iv and measured upto 24 hrs by LC-MS/MS analysis; assay type: ADME, organism-based
[3] = Unbound brain-to-plasma concentration ratio in Sprague-Dawley rat at 0.2 mg/kg, iv and measured upto 24 hrs by LC-MS/MS analysis; assay type: ADME, organism-based; details: read-out: K(p,uu,brain)
[4] = Protein binding in dog plasma assessed as fraction unbound incubated for 4 hrs by equilibrium dialysis based LC/MS/MS analysis; assay type: ADME, cell-free, Canis lupus familiaris
[5] = Brain to plasma permeability coefficient, Kp in Sprague-Dawley rat at 0.2 mg/kg, iv and measured upto 24 hrs by LC-MS/MS analysis; assay type: ADME, organism-based
Summary of the method: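 Total brain to total plasma partition coefficient (Kp) measured in mouse, SD rat and cynomolgus monkey. The unbound ratio (Kp,uu) was corrected with brain homogenate binding. Values are means of two to three animals.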

[6] = target: Metabotropic glutamate receptor 2 (Rattus norvegicus, UniProt P31421); assay: Positive allosteric modulator activity at rat mGlu2 in human HEK cells co-expressing […] assessed as increase in by thallium flux preincubated for 2.5 mins followed by gluatamate addition by thallium flux assay; assay type: cell-based
[7] = Solubility of compound in FaSSIF; assay type: ADME
[8] = Lipophilicity, logP of the compound; assay type: physicochemical; details: octanol/water
[9] = target: Cav1.2 (Homo sapiens, UniProt Q13936); assay: Inhibition of Cav1.2 (unknown origin) at 10 uM; assay type: toxicity
Summary of the method: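 Cardiac ion channel electrophysiology (functional EP) panel, with percent inhibition measured at 10 μM.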

[10] = Genotoxicity in Salmonella typhimurium TA98 in presence of S9 fraction by Ames test; assay type: toxicity, subcellular; details: salmonella enterica subsp. enterica serovar typhimurium
Summary of the method: (§1)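 Ames bacterial reverse mutation test in strains TA98 and […], run with and without S9 metabolic activation.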

[11] = AUC in Sprague-Dawley rat at 10 mg/kg, po administered as spray-dried dispersion formulation and measured after 24 hrs by LC-MS/MS analysis; assay type: ADME, organism-based; parameters: dose 10 mg/kg, time 24 hrs, route po; details: in vivo
Summary of the method: (§2)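 Rats were dosed orally at 3, 10 and 30 mg/kg with a spray-dried dispersion of the free base and HPMCP-HP55 polymer (25%/75%), in 30% Dexolve. Total plasma Cmax and AUC were measured, N = 3.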

[12] = Cmax in Beagle dog at 3 mg/kg, po and measured upto 24 hrs by LC-MS/MS analysis; assay type: ADME, organism-based, Canis lupus familiaris; parameters: dose 3 mg/kg, time < 24 hrs, route po; details: in vivo
Summary of the method: (§3)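 Single oral 3 mg/kg dose in mouse, SD rat, beagle and cyno. Cmax is the peak total plasma concentration. Values are means of two to three animals.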

[13] = Genotoxicity in Salmonella typhimurium TA98 by Ames test; assay type: toxicity; details: salmonella enterica subsp. enterica serovar typhimurium; summary of the method: as §1
[14] = Cmax in CD-1 mouse plasma at 3 mg/kg, po and measured upto 24 hrs by LC-MS/MS analysis; assay type: ADME, organism-based; parameters: time < 24 hrs, dose 3 mg/kg, route po; summary of the method: as §3
[15] = test system: Rattus norvegicus; assay: Reversal of haloperidol-induced catalepsy Sprague-Dawley rat model at 0.3 to 30 mg/kg,po; assay type: functional, organism-based; details: dose 0.3-30 mg/kg
Summary of the method: (§4)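 Sprague-Dawley rats received haloperidol 1.5 mg/kg i.p. to induce catalepsy, with the compound dosed orally at 0.3–30 mg/kg. Groups were 8–10 rats and compared with vehicle + haloperidol (p < 0.05). MED = lowest oral dose giving significant reversal.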

[16] = target: Metabotropic glutamate receptor 5 (Rattus norvegicus, UniProt P31424); assay: Positive allosteric modulator activity at rat mGlu5 in human HEK cells assessed as increase in calcium flux preincubated for 2.5 mins followed by gluatamate addition by Fluo-4 AM dye based calcium mobilization assay; assay type: cell-based
[17] = target: hERG (KCNH2) (Homo sapiens, UniProt Q12809); assay: Inhibition of human ERG at 10 uM; assay type: toxicity
Summary of the method: (§5)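 Eurofins Cardiac Profiler functional electrophysiology panel of potassium, calcium and sodium cardiac ion channels, including hERG. Compound tested at 10 μM, reported as percent inhibition.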

[18] = Cmax in Sprague-Dawley rat at 10 mg/kg, po administered as spray-dried dispersion formulation and measured after 24 hrs by LC-MS/MS analysis; assay type: ADME, organism-based; parameters: dose 10 mg/kg, time 24 hrs, route po; details: in vivo; summary of the method: as §2
[19] = Volume of distribution at steady state in Cynomolgus monkey at 0.2 mg/kg, iv and measured upto 24 hrs by LC-MS/MS analysis; assay type: ADME, organism-based, Macaca fascicularis; details: in vivo, read-out: Vdss
Summary of the method: (§6)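 Single-dose iv and oral PK in separate arms: mouse 1 mg/kg iv / 3 mg/kg po, SD rat 0.2/3, beagle 0.5/3, cynomolgus 0.2/3 mg/kg. Plasma parameters (Vss, Tmax, F) are means of two to three animals per species.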

[20] = AUC in Sprague-Dawley rat at 30 mg/kg, po administered as spray-dried dispersion formulation and measured after 24 hrs by LC-MS/MS analysis; assay type: ADME, organism-based; parameters: dose 30 mg/kg, time 24 hrs, route po; details: in vivo; summary of the method: as §2
[21] = target: Metabotropic glutamate receptor 7 (Rattus norvegicus, UniProt P35400); assay: Positive allosteric modulator activity at rat mGlu7 in human HEK cells co-expressing […] assessed as increase in by thallium flux preincubated for 2.5 mins followed by gluatamate addition by thallium flux assay; assay type: cell-based
[22] = Protein binding in rat plasma assessed as fraction unbound incubated for 4 hrs by equilibrium dialysis based LC/MS/MS analysis; assay type: ADME, cell-free
[23] = Clearance in Sprague-Dawley rat plasma at 0.2 mg/kg, iv and measured upto 24 hrs by LC-MS/MS analysis; assay type: ADME, organism-based
Summary of the method: (§7)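 Single intravenous doses: mouse 1 mg/kg, SD rat 0.2 mg/kg, beagle dog 0.5 mg/kg, cynomolgus monkey 0.2 mg/kg. Plasma clearance, Vss and elimination half-life came from the plasma profiles. Values are means of two to three animals.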

[24] = target: Nuclear receptor subfamily 1 group I member 2 (Homo sapiens, UniProt O75469); assay: Activation of human PXR
[25] = Cmax in Sprague-Dawley rat at 3 mg/kg, po and measured upto 24 hrs by LC-MS/MS analysis; assay type: ADME, organism-based; parameters: time < 24 hrs, dose 3 mg/kg, route po; details: in vivo; summary of the method: as §3
[26] = target: Nav1.5 (Homo sapiens, UniProt Q14524); assay: Inhibition of Nav1.5 (unknown origin) at 10 uM; assay type: toxicity; summary of the method: as §5
[27] = target: Metabotropic glutamate receptor 4 (Homo sapiens) (UniProt Q14833); assay: Positive allosteric modulator activity at human mGlu4 in Chinese hamster CHO cells co-expressing Gqi5 assessed as maximum increase in calcium flux preincubated for 2.5 mins followed by gluatamate addition and measured for 2 mins by Fluo-4 AM dye based calcium mobilization assay; assay type: cell-based; details: filed as positive allosteric modulator, time 4.5 min
[28] = target: Cytochrome P450 3A4 (Homo sapiens, UniProt P08684); assay: Inhibition of CYP3A4 in human liver microsomes using midazolam as substrate preincubated for 15 mins followed by NADPH addition and measured after 8 mins by LC/MS/MS analysis; assay type: ADME, Microsome
[29] = test system: Rattus norvegicus; assay: Reversal of haloperidol-induced catalepsy Sprague-Dawley rat model assessed as minimum effective dose administered orally; assay type: functional; details: route po, read-out: MED; summary of the method: as §4
[30] = Solubility of compound intestinal fluid assessed as AUC administered as active pharmaceutical ingredient (API) formulation; assay type: ADME
[31] = Tmax in Sprague-Dawley rat at 3 mg/kg, po and measured upto 24 hrs by LC-MS/MS analysis; assay type: ADME, organism-based; details: in vivo; summary of the method: as §6
[32] = Elimination half life in CD-1 mouse plasma at 1 mg/kg, iv and measured upto 24 hrs by LC-MS/MS analysis; assay type: ADME, organism-based; details: read-out: beta t1/2 (converted); summary of the method: as §7

Sequence of Metabotropic glutamate receptor 4 (Homo sapiens) (Q14833 whole entry): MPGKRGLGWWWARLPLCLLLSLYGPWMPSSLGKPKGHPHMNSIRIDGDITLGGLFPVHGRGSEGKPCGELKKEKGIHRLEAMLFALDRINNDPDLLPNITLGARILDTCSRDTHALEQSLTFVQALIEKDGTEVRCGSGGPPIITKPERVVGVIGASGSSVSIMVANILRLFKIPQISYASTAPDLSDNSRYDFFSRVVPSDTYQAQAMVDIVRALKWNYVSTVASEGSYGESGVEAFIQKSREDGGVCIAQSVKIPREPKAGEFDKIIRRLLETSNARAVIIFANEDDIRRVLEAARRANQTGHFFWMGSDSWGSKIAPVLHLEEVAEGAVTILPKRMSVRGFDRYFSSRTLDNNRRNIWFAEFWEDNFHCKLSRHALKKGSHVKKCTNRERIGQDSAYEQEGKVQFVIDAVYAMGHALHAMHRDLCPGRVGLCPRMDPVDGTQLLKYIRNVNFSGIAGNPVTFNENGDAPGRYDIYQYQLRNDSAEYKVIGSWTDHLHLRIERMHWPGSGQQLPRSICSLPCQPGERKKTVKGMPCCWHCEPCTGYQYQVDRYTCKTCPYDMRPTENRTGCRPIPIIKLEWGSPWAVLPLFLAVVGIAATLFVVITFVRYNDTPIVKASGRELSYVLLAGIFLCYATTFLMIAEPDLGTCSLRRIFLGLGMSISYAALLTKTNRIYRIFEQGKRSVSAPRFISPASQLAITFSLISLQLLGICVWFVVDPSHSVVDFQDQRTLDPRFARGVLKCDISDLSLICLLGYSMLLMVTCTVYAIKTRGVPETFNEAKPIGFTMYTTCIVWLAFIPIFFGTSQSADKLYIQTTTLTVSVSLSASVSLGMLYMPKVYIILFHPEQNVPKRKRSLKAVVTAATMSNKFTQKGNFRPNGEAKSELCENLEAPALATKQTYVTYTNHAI
Sequence of Cav1.2 (Q13936 whole entry): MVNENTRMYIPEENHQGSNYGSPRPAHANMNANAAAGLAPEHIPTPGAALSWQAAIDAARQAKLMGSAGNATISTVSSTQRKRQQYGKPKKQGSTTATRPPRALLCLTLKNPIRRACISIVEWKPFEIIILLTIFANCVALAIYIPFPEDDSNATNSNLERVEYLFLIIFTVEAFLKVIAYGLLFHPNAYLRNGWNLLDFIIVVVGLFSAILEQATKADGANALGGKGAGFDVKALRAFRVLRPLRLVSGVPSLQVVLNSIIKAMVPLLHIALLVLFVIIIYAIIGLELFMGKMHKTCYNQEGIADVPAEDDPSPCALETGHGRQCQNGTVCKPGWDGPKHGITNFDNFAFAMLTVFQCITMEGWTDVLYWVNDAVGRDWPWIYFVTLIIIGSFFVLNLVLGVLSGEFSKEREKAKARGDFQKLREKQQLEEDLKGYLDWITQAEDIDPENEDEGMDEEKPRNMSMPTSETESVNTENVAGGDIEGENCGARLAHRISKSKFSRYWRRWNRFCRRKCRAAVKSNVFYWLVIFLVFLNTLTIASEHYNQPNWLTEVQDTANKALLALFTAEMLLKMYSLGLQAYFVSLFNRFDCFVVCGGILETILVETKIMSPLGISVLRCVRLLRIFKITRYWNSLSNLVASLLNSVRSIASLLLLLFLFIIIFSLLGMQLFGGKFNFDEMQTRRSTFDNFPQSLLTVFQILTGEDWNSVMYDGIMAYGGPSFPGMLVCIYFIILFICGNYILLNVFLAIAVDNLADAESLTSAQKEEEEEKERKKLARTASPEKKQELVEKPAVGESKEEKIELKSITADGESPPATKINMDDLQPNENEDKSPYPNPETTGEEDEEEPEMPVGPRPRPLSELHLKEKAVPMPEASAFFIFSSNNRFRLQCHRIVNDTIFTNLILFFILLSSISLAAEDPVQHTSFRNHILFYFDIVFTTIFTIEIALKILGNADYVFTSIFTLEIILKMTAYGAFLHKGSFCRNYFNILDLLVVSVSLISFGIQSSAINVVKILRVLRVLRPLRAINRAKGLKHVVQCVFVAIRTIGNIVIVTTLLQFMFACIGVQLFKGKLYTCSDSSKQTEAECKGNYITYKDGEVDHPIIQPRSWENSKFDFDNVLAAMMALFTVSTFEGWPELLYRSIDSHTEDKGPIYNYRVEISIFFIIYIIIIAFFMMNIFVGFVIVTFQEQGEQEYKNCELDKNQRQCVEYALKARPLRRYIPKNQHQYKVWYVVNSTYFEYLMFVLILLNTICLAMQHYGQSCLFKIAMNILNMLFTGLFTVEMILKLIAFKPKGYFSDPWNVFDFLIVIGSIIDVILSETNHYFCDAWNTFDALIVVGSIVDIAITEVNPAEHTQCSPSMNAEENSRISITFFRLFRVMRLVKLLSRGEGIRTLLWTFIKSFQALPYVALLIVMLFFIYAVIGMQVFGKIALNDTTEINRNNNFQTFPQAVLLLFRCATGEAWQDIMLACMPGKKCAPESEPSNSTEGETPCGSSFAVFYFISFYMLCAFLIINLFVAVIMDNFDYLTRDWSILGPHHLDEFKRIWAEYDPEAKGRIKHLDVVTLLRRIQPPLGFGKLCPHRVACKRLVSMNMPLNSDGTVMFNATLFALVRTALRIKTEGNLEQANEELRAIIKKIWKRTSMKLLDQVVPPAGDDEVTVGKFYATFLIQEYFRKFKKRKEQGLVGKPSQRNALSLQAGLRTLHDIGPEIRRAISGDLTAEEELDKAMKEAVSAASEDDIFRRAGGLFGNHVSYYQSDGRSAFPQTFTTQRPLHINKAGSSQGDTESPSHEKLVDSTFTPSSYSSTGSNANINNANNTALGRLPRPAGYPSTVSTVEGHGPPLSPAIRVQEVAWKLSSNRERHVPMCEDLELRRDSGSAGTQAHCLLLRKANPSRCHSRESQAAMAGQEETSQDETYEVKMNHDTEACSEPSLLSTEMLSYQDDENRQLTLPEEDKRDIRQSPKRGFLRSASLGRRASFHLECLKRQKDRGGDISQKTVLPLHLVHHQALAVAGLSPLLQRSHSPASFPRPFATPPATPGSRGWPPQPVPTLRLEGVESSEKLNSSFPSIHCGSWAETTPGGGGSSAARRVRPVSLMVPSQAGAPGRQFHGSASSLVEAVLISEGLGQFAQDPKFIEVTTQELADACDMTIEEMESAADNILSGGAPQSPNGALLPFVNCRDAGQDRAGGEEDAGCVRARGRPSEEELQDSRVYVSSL
Sequence of Cytochrome P450 3A4 (P08684 whole entry): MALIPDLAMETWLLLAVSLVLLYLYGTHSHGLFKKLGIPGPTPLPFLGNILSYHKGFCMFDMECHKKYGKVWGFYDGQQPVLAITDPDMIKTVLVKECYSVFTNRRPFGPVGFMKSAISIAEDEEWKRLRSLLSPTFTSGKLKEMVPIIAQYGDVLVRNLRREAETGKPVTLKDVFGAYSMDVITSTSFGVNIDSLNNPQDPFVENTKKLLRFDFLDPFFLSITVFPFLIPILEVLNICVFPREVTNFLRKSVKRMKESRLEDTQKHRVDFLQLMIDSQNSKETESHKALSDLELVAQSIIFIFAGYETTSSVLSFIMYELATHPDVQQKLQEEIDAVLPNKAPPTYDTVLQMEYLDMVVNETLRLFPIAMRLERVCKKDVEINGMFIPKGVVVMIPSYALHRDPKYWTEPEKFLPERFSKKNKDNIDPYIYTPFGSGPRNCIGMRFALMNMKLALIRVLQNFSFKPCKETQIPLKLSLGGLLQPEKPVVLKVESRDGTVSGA
Sequence of Metabotropic glutamate receptor 7 (P35400 whole entry): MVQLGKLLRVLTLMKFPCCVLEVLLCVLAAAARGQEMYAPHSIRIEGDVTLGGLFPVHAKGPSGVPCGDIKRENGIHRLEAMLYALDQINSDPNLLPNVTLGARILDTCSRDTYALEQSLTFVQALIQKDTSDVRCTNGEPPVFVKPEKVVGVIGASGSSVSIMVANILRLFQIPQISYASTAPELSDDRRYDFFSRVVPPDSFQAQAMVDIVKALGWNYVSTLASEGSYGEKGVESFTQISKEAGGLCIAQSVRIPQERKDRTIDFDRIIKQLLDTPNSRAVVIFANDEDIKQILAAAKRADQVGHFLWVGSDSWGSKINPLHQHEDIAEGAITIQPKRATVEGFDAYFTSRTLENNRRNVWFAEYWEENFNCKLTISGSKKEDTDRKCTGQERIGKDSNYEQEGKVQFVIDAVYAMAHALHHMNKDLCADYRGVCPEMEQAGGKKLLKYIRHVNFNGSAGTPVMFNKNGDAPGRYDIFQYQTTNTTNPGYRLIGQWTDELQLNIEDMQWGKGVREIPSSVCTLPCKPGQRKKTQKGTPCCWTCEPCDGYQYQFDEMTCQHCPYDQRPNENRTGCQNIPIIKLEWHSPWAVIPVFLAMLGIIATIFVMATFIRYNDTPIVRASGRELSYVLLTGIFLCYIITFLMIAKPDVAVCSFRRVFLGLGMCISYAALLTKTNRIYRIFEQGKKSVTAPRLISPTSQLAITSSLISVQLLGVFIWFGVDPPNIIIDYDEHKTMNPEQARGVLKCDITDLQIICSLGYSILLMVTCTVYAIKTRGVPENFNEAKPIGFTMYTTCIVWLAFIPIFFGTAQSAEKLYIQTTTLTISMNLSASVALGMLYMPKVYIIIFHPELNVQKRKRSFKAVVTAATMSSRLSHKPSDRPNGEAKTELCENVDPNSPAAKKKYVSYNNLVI
Sequence of Nuclear receptor subfamily 1 group I member 2 (O75469 whole entry): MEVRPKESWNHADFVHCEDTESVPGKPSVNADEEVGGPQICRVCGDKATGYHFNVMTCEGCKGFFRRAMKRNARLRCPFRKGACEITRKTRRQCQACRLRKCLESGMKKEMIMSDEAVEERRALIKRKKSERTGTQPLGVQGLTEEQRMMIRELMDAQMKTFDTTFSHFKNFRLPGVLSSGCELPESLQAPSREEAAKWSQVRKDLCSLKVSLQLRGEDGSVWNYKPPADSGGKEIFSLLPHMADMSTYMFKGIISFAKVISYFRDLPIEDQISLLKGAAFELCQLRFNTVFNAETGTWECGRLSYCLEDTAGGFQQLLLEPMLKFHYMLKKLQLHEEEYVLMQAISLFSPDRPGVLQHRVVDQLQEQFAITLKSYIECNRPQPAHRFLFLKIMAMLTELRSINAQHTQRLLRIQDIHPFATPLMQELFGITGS

SMILES: FC(F)(F)c1nccc2cc(Nc3n[nH]c4ncccc34)ccc12
- AUC(0-inf) [1]: 9.66 µM·h
- fraction unbound at 24 h [2]: > 0.001
- Kp uu at 24 h [3]: 0.09
- fraction unbound at 4 h [4]: 0.014
- Kp at 24 h [5]: 1.51
- EC50 [6]: > 10 µM
- solubility [7]: < 5 µg/mL
- logP [8]: 3.78
- inhibition at 10 µM [9]: < 50%
- Activity [10]: Non-Toxic
- AUC at 24 h [11]: 23.7 µM·h
- Cmax [12]: 490 nM
- Activity [13]: Non-Toxic
- Cmax [14]: 1100 nM
- Activity [15]: Dose-Dependent Effect
- EC50 [16]: > 10 µM
- inhibition at 10 µM [17]: < 50%
- Cmax [18]: 2050 nM
- Vd [19]: 3.2 L/kg
- AUC at 24 h [20]: 83.9 µM·h
- EC50 [21]: > 10 µM
- fraction unbound at 4 h [22]: 0.01
- clearance [23]: 37.7 mL/min/kg
- Activity [24]: Not Active
- Cmax [25]: 1440 nM
- inhibition at 10 µM [26]: < 50%
- Emax [27]: 92.6%
- IC50 [28]: > 30 µM
- minimal effective dose [29]: 1 mg/kg
- AUC [30]: 25300 ng·h/mL
- Tmax [31]: 2 h
- half-life [32]: 179 min

Source: ChEMBL document CHEMBL5257040, “Discovery of VU2957 (Valiglurax): An mGlu4 Positive Allosteric Modulator Evaluated as a Preclinical Candidate for the Treatment of Parkinson's Disease” (ACS Med Chem Lett, 2019)
